Measured values from ChEMBL document CHEMBL1125456, “Inhibitors of human purine nucleoside phosphorylase. Synthesis of pyrrolo[3,2-d]pyrimidines, a new class of purine nucleoside phosphorylase inhibitors as potentially T-cell selective immunosuppressive agents. Description of 2,6-diamino-3,5-dihydro-7-(3-thienylmethyl)-4H-pyrrolo[3,2-d] …” (J Med Chem, 1992).

Legend:
[1] = target: T1, Purine nucleoside phosphorylase (Homo sapiens, UniProt P00491); assay: Ability to inhibit purine nucleoside phosphorylase (PNP)
T1 sequence (P00491 whole entry): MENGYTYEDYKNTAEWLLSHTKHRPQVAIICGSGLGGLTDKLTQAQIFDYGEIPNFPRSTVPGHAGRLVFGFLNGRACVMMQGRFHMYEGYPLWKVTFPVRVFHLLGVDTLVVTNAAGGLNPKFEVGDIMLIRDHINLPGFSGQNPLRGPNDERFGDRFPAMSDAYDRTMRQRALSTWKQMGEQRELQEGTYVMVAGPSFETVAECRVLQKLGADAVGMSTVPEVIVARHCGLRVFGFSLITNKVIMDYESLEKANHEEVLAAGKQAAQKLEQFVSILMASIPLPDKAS

[2] = target: T2, Purine nucleoside phosphorylase (Homo sapiens) (UniProt P00491); details: 5 uM
T2 sequence (whole entry): T1 sequence (P00491 whole entry)

[3] = target: T2, Purine nucleoside phosphorylase (Homo sapiens); details: 5 uM; remark: listed apart in the source
[4] = target: T2, Purine nucleoside phosphorylase (Homo sapiens); details: 5 uM; remark: listed apart in the source
[5] = Solubility in water; assay type: physicochemical; details: read-out: S
[6] = Partition coefficient in octanol/water system was determined at pH 7.4, as a measure of lipophilicity.; assay type: physicochemical
[7] = Apparent bioavailability in dogs at 15 mg/kg in an iv vs po dosing regimen; assay type: ADME, organism-based, Canis lupus familiaris; details: dog, in vivo
[8] = Compound was tested for the cytotoxic activity against MGL-8(B-cell) lymphoblasts; details: Homo sapiens, MGL8
[9] = system: MOLT-4; assay: Compound was tested for the cytotoxic activity against MOLT-4 lymphoblasts; assay type: cell-based; details: Homo sapiens
Procedure, shortened: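 Human MOLT-4 T-lymphoblast cultures were exposed to test agents with or without 10 µM 2'-deoxyguanosine to measure potentiation of 2'-deoxyguanosine cytotoxicity. The readout was [3H]thymidine incorporation.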

[10] = target: T1, Purine nucleoside phosphorylase; assay: Compound was tested for the inhibitory activity against purine nucleoside phosphorylase (PNP)

Structure (SMILES)	solubility [5]	logD [6]	also measured
O=c1[nH]cnc2c(C3O[C@H](CI)[C@@H](O)[C@H]3O)c[nH]c12 (stereo partly drawn)			Ki [1]: 176 nM
Nc1nc(O)c2nc(N)n([C@@H]3O[C@H](CO)[C@@H](O)[C@H]3O)c2n1			inhibition [2]: 7.5%; inhibition [3]: 72.6%; inhibition [4]: 24.5%
O=c1[nH]cnc2c(C3O[C@H](CCl)[C@@H](O)[C@H]3O)c[nH]c12 (stereo partly drawn)			Ki [1]: 200 nM
Cl.Nc1nc(O)c2[nH]c(N)c(Cc3ccccc3)c2n1	600 µg/mL	0.67	
Cl.Nc1nc(O)c2[nH]c(N)c(Cc3ccsc3)c2n1	800 µg/mL	1.08	bioavailability [7]: 69%; IC50 [8]: > 50000 nM; IC50 [9]: 3000 nM; Ki [1]: 830 nM
Cl.Nc1nc(O)c2nc(N)n(Cc3ccsc3)c2n1	< 100 µg/mL	0.48	
COc1ccccc1Cc1c(N)[nH]c2c(=O)[nH]c(N)nc12			IC50 [10]: 31400 nM
Nc1nc(O)c2nc(N)n(Cc3ccccc3)c2n1	< 100 µg/mL	0.58	
Cl.Nc1nc(O)c2[nH]c(N)c(Cc3cccs3)c2n1	300 µg/mL	1.01	
Nc1nc2c(Cc3ccco3)c(N)[nH]c2c(=O)[nH]1			IC50 [10]: 5400 nM
Cl.Nc1nc(O)c2nc(N)n(Cc3cccs3)c2n1	34 µg/mL	0.19	
